Assay results reported in ChEMBL document CHEMBL3351548, “UNC2025, a potent and orally bioavailable MER/FLT3 dual inhibitor” (J Med Chem, 2014).
Active and inactive are the calls of the source. The rule behind the calls is not given here.

Assays:
[1] = Kinetic solubility of the compound in normal saline at pH 7.4; format: physicochemical; conditions: buffer
[2] = Volume of distribution at steady state in Swiss albino mouse at 3 mg/kg, iv; format: ADME, organism-based; design: dose 3 mg/kg, route intravenous; conditions: in vivo, read-out: Vdss
Method in brief: (§1)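 Mouse PK after single intravenous or oral dose; n = 3 mice per time point. Parameters reported: T1/2, Cmax, AUClast, Vss and CL for iv; Tmax, Cmax, AUClast and %F for po. One iv formulation given is 7.5% v/v N-methyl pyrrolidone with 20% cremophor EL in water.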

[3] = Half life in Swiss albino mouse at 3 mg/kg, iv; format: ADME, organism-based; design: dose 3 mg/kg, route intravenous; conditions: in vivo; method in brief: as §1
[4] = Cmax in Swiss albino mouse at 3 mg/kg, iv; format: ADME, organism-based; design: dose 3 mg/kg, route intravenous; conditions: in vivo; method in brief: as §1
[5] = Cmax in Swiss albino mouse at 3 mg/kg, po; format: ADME, organism-based; design: dose 3 mg/kg, route oral; conditions: in vivo; method in brief: as §1
Mus musculus [6] = experiment: Oral bioavailability in Swiss albino mouse at 3 mg/kg; format: ADME, organism-based; conditions: in vivo; method in brief: as §1
[7] = Tmax in Swiss albino mouse at 3 mg/kg, po; format: ADME, organism-based; design: dose 3 mg/kg, route oral; conditions: in vivo; method in brief: as §1
[8] = Clearance in Swiss albino mouse at 3 mg/kg, iv; format: ADME, organism-based; design: dose 3 mg/kg, route intravenous; conditions: in vivo; method in brief: as §1
[9] = AUClast in Swiss albino mouse at 3 mg/kg, iv; format: ADME, organism-based; design: time 0 - last, dose 3 mg/kg, route intravenous; conditions: plasma; method in brief: as §1
[10] = AUClast in Swiss albino mouse at 3 mg/kg, po; format: ADME, organism-based; design: time 0 - last, dose 3 mg/kg, route oral; conditions: plasma; method in brief: as §1
[11] = Plasma protein binding in human 697 cells xenografted NOD.Cg-Prkdcscid Il2rgtm1Wjl/SzJ mouse at 3 mg/kg, po administered as single dose measured after 30 mins post dose; format: ADME, organism-based; design: dose 3 mg/kg, route oral; conditions: read-out: PPB (converted)
Method in brief: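 Plasma protein binding was measured in mice, n = 3.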

697 = experiment: Inhibition of Mer phosphorylation in human 697 cells xenografted in NOD.Cg-Prkdcscid Il2rgtm1Wjl/SzJ mouse at 3 mg/kg, po administered as single dose measured after 30 mins post dose by densitometry relative to control; format: functional; conditions: Mus musculus, 697, 0.5 h
Method in brief: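 NSG mice received 2 × 10^6 697 B-ALL cells by tail-vein injection, with 14 days for engraftment. A single 3 mg/kg dose or saline vehicle (10 mL/kg) was given by oral gavage, and femurs were taken 30 min later. Marrow cells were held 10 min at room temperature in RPMI with 20% FBS and 240 μM pervanadate. Mer was then immunoprecipitated and p-Mer/total Mer quantified by Western densitometry; n = 6.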

[12] = Plasma concentration in human 697 cells xenografted NOD.Cg-Prkdcscid Il2rgtm1Wjl/SzJ mouse at 3 mg/kg, po administered as single dose measured after 30 mins post dose; format: ADME, organism-based; design: dose 3 mg/kg, route oral
[13] = biological target: STE20-like serine/threonine-protein kinase (Homo sapiens, UniProt Q9H2G2); experiment: Inhibition of SLK (unknown origin) by Off-chip Mobility Shift Assay
STE20-like serine/threonine-protein kinase, sequence (Q9H2G2 whole entry): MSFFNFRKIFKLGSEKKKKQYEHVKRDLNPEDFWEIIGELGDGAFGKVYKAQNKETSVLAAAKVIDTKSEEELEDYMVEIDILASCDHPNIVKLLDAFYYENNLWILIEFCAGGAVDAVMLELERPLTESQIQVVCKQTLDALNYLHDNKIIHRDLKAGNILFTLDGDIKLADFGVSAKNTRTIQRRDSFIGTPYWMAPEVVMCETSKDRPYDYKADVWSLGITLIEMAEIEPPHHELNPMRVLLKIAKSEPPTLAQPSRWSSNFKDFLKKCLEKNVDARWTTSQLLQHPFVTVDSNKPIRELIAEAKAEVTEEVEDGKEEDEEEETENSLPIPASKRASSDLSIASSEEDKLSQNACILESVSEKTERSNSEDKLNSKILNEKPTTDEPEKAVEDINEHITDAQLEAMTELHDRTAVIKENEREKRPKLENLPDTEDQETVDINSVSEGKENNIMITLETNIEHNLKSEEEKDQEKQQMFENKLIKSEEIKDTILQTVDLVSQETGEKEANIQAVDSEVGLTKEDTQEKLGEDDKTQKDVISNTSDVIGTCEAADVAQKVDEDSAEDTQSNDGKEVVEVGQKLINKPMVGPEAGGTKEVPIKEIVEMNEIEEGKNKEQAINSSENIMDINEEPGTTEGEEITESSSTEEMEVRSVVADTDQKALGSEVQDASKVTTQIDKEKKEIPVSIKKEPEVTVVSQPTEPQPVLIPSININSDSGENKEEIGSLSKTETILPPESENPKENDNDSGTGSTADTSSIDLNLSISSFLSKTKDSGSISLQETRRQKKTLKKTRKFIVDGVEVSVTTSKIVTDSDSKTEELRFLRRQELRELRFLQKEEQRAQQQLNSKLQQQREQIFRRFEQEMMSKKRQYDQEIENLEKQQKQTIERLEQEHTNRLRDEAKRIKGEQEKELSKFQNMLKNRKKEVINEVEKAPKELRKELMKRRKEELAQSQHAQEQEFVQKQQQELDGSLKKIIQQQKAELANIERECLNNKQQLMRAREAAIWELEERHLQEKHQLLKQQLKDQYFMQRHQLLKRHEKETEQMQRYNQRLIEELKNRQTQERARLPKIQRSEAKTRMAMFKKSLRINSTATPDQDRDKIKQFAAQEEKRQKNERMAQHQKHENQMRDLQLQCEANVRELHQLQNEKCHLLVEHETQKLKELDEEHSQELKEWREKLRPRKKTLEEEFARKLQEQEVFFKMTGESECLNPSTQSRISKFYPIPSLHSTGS
Method in brief: (§2)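 Kinase panel run in duplicate using a microcapillary electrophoresis (mobility shift) assay. Screening concentration was 100 nM. IC50 values were then determined at each kinase's ATP Km.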

[14] = biological target: Mast/stem cell growth factor receptor Kit (Homo sapiens, UniProt P10721); experiment: Inhibition of Kit (unknown origin) by Off-chip Mobility Shift Assay; method in brief: as §2
Mast/stem cell growth factor receptor Kit, sequence (P10721 whole entry): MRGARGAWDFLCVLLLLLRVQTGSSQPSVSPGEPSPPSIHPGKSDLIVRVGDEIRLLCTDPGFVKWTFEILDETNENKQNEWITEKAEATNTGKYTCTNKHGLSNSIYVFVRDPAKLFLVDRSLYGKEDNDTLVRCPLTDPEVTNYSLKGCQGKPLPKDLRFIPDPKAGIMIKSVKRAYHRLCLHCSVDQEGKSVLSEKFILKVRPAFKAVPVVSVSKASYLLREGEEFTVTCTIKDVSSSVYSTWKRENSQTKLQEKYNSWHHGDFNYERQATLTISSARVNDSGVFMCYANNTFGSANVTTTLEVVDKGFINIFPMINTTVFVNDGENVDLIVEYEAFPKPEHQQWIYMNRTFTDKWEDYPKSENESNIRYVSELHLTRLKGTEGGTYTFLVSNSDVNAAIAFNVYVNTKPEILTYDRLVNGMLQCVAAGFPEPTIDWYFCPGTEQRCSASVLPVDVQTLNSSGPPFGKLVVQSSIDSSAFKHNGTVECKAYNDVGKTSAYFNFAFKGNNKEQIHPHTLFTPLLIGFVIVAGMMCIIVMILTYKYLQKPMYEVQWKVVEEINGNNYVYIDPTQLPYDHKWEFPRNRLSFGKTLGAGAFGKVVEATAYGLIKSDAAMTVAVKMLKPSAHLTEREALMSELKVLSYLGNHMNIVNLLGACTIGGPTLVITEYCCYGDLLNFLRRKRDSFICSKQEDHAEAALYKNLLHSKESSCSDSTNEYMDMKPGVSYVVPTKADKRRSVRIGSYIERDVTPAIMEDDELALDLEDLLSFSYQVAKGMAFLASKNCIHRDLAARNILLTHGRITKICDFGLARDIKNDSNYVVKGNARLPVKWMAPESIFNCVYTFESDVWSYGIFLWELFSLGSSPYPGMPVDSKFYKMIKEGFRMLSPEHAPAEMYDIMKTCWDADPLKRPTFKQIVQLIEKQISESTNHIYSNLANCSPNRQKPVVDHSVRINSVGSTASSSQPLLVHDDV

[15] = biological target: NT-3 growth factor receptor (Homo sapiens, UniProt Q16288); experiment: Inhibition of TRKC (unknown origin) by Off-chip Mobility Shift Assay; method in brief: as §2
[16] = biological target: T1, NUAK family SNF1-like kinase 1 (Homo sapiens, UniProt O60285); experiment: Inhibition of Nuak1 (unknown origin) by Off-chip Mobility Shift Assay; method in brief: as §2
T1 sequence (O60285 whole entry): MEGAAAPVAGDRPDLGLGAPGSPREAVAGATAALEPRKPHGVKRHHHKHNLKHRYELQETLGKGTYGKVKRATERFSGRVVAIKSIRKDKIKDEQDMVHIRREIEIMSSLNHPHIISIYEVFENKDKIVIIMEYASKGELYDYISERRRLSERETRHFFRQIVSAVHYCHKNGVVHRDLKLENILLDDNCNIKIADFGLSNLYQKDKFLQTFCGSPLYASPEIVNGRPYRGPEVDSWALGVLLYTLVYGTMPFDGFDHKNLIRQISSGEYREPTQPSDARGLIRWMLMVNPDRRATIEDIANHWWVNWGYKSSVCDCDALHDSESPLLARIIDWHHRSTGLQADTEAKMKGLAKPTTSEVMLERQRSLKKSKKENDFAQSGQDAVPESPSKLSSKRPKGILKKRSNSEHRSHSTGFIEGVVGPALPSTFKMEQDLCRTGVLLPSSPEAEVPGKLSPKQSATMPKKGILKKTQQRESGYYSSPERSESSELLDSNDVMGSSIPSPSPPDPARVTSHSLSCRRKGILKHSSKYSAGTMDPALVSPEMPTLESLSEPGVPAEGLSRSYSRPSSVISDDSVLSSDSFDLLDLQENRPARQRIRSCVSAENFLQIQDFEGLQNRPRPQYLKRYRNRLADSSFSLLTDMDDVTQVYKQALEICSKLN

[17] = biological target: Hepatocyte growth factor receptor (Homo sapiens, UniProt P08581); experiment: Inhibition of Met (unknown origin) by Off-chip Mobility Shift Assay; method in brief: as §2
Hepatocyte growth factor receptor, sequence (P08581 whole entry): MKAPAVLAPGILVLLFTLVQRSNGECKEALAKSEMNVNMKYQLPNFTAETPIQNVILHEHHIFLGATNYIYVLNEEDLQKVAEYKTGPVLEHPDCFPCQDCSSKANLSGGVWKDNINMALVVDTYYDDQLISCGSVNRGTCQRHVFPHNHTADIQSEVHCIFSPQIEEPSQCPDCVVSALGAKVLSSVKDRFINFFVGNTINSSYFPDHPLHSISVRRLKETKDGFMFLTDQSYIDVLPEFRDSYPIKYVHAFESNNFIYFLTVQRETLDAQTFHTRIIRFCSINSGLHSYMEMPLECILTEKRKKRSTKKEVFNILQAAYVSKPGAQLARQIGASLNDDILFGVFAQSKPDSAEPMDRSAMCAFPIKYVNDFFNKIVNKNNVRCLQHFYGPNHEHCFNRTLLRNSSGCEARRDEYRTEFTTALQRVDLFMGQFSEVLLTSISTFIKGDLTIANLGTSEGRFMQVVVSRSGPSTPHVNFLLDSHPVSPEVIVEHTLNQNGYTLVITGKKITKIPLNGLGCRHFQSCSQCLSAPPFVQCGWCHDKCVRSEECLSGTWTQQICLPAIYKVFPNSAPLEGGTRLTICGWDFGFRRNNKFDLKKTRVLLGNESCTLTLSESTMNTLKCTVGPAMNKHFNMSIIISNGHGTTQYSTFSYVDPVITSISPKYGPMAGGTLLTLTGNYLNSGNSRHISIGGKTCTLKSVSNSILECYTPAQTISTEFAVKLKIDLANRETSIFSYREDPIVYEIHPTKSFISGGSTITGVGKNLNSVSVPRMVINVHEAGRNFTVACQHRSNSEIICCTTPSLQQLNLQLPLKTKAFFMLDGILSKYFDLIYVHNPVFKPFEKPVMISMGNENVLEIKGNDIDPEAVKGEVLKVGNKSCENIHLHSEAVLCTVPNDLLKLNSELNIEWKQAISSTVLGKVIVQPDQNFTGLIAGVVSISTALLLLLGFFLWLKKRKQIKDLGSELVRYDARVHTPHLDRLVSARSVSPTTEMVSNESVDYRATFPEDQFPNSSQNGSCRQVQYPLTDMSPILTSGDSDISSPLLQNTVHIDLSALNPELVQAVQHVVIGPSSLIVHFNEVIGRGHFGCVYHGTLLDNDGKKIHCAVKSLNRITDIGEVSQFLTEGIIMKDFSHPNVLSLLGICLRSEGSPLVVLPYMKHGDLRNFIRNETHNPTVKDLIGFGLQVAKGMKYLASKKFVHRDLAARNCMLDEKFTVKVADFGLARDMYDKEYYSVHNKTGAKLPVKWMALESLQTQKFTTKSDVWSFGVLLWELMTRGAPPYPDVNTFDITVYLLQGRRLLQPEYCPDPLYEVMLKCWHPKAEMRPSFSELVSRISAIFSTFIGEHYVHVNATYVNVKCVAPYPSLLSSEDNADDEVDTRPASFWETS

Plasma = experiment: Fraction unbound in plasma of human 697 cells xenografted NOD.Cg-Prkdcscid Il2rgtm1Wjl/SzJ mouse at 3 mg/kg, po administered as single dose measured after 30 mins post dose; format: ADME, organism-based; design: dose 3 mg/kg, route oral; conditions: in vivo, 0.5 h
[18] = biological target: T2, Tyrosine-protein kinase Mer (Homo sapiens) (UniProt Q12866); conditions: A549, 50 to 300 nM
T2 sequence (whole entry): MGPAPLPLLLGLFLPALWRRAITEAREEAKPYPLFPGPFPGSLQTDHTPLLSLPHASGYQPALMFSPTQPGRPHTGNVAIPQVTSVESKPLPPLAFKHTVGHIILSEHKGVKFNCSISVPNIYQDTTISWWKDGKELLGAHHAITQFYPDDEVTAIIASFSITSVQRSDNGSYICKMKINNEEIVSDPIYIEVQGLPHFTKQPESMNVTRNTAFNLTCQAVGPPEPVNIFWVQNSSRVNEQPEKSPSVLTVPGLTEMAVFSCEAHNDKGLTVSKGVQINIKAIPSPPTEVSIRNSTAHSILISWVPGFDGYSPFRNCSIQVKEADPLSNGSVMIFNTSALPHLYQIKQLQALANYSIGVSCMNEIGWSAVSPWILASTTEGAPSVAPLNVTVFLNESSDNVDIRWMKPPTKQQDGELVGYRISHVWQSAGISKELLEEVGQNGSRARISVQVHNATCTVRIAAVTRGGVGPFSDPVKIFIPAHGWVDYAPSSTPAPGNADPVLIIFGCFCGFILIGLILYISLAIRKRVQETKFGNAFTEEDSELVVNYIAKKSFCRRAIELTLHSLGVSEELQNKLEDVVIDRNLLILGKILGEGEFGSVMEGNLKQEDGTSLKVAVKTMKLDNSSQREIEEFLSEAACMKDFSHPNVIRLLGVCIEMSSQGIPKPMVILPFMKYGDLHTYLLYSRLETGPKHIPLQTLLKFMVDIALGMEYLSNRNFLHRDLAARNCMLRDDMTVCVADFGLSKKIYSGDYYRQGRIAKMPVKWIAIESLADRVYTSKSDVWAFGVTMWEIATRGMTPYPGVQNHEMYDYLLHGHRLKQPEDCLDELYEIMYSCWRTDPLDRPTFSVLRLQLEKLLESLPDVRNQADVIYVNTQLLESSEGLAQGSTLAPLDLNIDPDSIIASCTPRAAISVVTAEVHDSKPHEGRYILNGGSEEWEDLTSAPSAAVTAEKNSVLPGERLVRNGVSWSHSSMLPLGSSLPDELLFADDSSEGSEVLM

[19] = biological target: Receptor-type tyrosine-protein kinase FLT3 (Homo sapiens) (UniProt P36888); conditions: MOLM-14, 10 to 50 nM
Receptor-type tyrosine-protein kinase FLT3 (Homo sapiens), sequence (P36888 whole entry): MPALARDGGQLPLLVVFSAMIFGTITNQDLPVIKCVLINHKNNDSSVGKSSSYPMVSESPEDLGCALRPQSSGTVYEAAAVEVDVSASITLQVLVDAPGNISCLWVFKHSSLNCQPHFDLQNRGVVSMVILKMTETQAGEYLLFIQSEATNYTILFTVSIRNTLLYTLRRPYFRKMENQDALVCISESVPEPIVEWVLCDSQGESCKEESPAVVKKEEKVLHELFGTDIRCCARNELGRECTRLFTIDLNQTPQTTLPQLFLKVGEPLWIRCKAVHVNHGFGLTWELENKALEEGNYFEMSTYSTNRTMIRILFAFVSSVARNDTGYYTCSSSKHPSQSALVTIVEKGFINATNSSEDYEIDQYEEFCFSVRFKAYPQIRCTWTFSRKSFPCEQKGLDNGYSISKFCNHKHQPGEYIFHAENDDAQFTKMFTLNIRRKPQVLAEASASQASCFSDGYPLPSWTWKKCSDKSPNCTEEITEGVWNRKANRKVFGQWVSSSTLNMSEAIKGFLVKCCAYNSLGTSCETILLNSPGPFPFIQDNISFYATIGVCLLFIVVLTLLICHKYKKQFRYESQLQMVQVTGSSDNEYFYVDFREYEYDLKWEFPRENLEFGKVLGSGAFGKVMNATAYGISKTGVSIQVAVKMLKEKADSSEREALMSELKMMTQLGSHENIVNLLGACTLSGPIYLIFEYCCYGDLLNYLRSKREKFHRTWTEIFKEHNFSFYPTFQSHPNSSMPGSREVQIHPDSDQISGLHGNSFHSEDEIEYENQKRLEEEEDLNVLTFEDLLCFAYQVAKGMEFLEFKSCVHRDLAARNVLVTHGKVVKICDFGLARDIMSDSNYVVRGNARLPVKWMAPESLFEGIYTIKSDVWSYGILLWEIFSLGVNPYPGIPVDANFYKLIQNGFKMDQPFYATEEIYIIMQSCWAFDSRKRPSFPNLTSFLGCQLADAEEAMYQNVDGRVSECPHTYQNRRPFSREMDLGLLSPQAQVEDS

[20] = AUClast in Swiss albino mouse at 10 mg/kg, po; format: ADME, organism-based; design: time 0 - last, dose 10 mg/kg, route oral; conditions: plasma; method in brief: as §1
[21] = Tmax in Swiss albino mouse at 10 mg/kg, po; format: ADME, organism-based; design: dose 10 mg/kg, route oral; conditions: in vivo; method in brief: as §1
Mus musculus [22] = experiment: Oral bioavailability in Swiss albino mouse at 10 mg/kg; format: ADME, organism-based; conditions: in vivo; method in brief: as §1
[23] = Volume of distribution at steady state in Swiss albino mouse at 1 mg/kg, iv; format: ADME, organism-based; design: dose 1 mg/kg, route intravenous; conditions: in vivo, read-out: Vdss; method in brief: as §1
[24] = Half life in Swiss albino mouse at 1 mg/kg, iv; format: ADME, organism-based; design: dose 1 mg/kg, route intravenous; conditions: in vivo; method in brief: as §1
[25] = Cmax in Swiss albino mouse at 10 mg/kg, po; format: ADME, organism-based; design: dose 10 mg/kg, route oral; conditions: in vivo; method in brief: as §1
[26] = Clearance in Swiss albino mouse at 1 mg/kg, iv; format: ADME, organism-based; design: dose 1 mg/kg, route intravenous; conditions: in vivo; method in brief: as §1
[27] = AUClast in Swiss albino mouse at 1 mg/kg, iv; format: ADME, organism-based; design: dose 1 mg/kg, route intravenous, time 0 - last; conditions: plasma; method in brief: as §1
[28] = Cmax in Swiss albino mouse at 1 mg/kg, iv; format: ADME, organism-based; design: dose 1 mg/kg, route intravenous; conditions: in vivo; method in brief: as §1

Row | Compound | Vd [2] [L/kg] | half-life [3] [min] | Cmax [4] [µM] | Cmax [5] [nM] | F (Mus musculus [6]) [%] | Tmax [7] [min] | clearance [8] [mL/min/kg] | AUC(0-t) [9] [µM·h] | AUC(0-t) [10] [µM·h] | other results
1 | CCCCNc1ncc2c(-c3ccc(CN4CCN(C)CC4)cc3)cn([C@H]3CC[C@H](O)CC3)c2n1.Cl | – | – | – | – | – | – | – | – | – | Kinetic_solubility [1]: 38 µg/mL
2 | CCCCNc1ncc2c(-c3ccc(S(=O)(=O)N4CCOCC4)cc3)cn([C@H]3CC[C@H](O)CC3)c2n1 | 0.78 | 13.8 | 7.9 | 160 | 8.4 | 15 | 70 | 1.4 | 0.12 | –
3 | CCCCNc1ncc2c(-c3ccc(S(=O)(=O)N4CCOCC4)cc3)nn([C@H]3CC[C@H](O)CC3)c2n1 | 0.43 | 138 | 16 | 13 | 0.3 | 30 | 30 | 3.3 | 0.01 | –
4 | CN1CCN(S(=O)(=O)c2ccc(-c3cn([C@H]4CC[C@H](O)CC4)c4nc(NCCC5CC5)ncc34)c(F)c2)CC1 | 5.3 | 72 | 1.2 | 420 | 67 | 15 | 76 | 1 | 0.69 | –
5 | CCCCNc1ncc2c(-c3ccc(CN4CCN(C)CC4)cc3)cn([C@H]3CC[C@H](O)CC3)c2n1 [listing 2 of 2 here] | – | – | – | – | – | – | – | – | – | inhibition [18]: Active; inhibition [19]: Active
6 | CCCCNc1ncc2c(-c3ccc(S(=O)(=O)N4CCN(C)CC4)c(F)c3)cn([C@H]3CC[C@H](O)CC3)c2n1 | – | – | – | – | – | – | – | – | – | AUC(0-t) [20]: 0.66 µM·h; Tmax [21]: 15 min; F (Mus musculus [22]): 25%; Vd [23]: 5.5 L/kg; half-life [24]: 48 min; Cmax [25]: 390 nM; clearance [26]: 103 mL/min/kg; AUC(0-t) [27]: 0.27 µM·h; Cmax [28]: 400 nM

The next lines start with results.

Row | Vd [2] [L/kg] | half-life [3] [min] | Cmax [4] [µM] | Cmax [5] [nM] | F (Mus musculus [6]) [%] | Tmax [7] [min] | clearance [8] [mL/min/kg] | AUC(0-t) [9] [µM·h] | AUC(0-t) [10] [µM·h] | Compound | other results
7 | 2 | 264 | 6.5 | 1300 | 78 | 60 | 7.2 | 12 | 9 | CN1CCN(Cc2ccc(-c3cn([C@H]4CC[C@H](O)CC4)c4nc(NCCC5CC5)ncc34)cc2)CC1 | –
8 | 2.3 | 228 | 4.1 | 1600 | 100 | 30 | 9.2 | 9.2 | 9.2 | CCCCNc1ncc2c(-c3ccc(CN4CCN(C)CC4)cc3)cn([C@H]3CC[C@H](O)CC3)c2n1 [listing 1 of 2 here] | fraction unbound at 0.5 h [11]: 0.014; inhibition in vivo at 3 mg/kg 697: > 90%; concentration at 0.5 h [12]: 1600 nM; IC50 [13]: 6.14 nM; IC50 [14]: 8.18 nM; IC50 [15]: 4.38 nM; IC50 [16]: 7.97 nM; IC50 [17]: 364 nM; Cp(f) (Plasma): 22 nM
